From ChEMBL document CHEMBL1137287, “Peptidyl-urea based inhibitors of soluble epoxide hydrolases” (Bioorg Med Chem Lett, 2006)

Legend:
[1] = Plasma concentration in dog at 0.3 mg/kg, po after 15 min; format: ADME, organism-based, Canis lupus familiaris; parameters: dose 0.3 mg/kg, route oral
Summary of the method: (§1)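 Dogs given oral dose of 0.3 mg/kg per inhibitor, three different inhibitors per dog per experiment, formulated at 6 mg/mL in triglycerides (tristearate, 6 mL). AUC estimated from plasma concentration (nM) versus time (min) plot.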

[2] = Plasma concentration in dog at 0.3 mg/kg, po after 30 min; format: ADME, organism-based, Canis lupus familiaris; parameters: dose 0.3 mg/kg, route oral; summary of the method: as §1
[3] = Plasma concentration in dog at 0.3 mg/kg, po after 60 min; format: ADME, organism-based, Canis lupus familiaris; parameters: dose 0.3 mg/kg, route oral; summary of the method: as §1
[4] = Plasma concentration in dog at 0.3 mg/kg, po after 120 min; format: ADME, organism-based, Canis lupus familiaris; parameters: dose 0.3 mg/kg, route oral; summary of the method: as §1
[5] = Plasma concentration in dog at 0.3 mg/kg, po after 180 min; format: ADME, organism-based, Canis lupus familiaris; parameters: dose 0.3 mg/kg, route oral; summary of the method: as §1
[6] = Plasma concentration in dog at 0.3 mg/kg, po after 240 min; format: ADME, organism-based, Canis lupus familiaris; parameters: dose 0.3 mg/kg, route oral; summary of the method: as §1
[7] = Plasma concentration in dog at 0.3 mg/kg, po after 300 min; format: ADME, organism-based, Canis lupus familiaris; parameters: dose 0.3 mg/kg, route oral; summary of the method: as §1
[8] = Plasma concentration in dog at 0.3 mg/kg, po after 360 min; format: ADME, organism-based, Canis lupus familiaris; parameters: dose 0.3 mg/kg, route oral; summary of the method: as §1
[9] = Plasma concentration in dog at 0.3 mg/kg, po after 480 min; format: ADME, organism-based, Canis lupus familiaris; parameters: dose 0.3 mg/kg, route oral; summary of the method: as §1
[10] = target: T1, Bifunctional epoxide hydrolase 2 (Mus musculus, UniProt P34914); test: Inhibition of mouse recombinant soluble Epoxide hydrolase
T1 sequence (P34914 whole entry): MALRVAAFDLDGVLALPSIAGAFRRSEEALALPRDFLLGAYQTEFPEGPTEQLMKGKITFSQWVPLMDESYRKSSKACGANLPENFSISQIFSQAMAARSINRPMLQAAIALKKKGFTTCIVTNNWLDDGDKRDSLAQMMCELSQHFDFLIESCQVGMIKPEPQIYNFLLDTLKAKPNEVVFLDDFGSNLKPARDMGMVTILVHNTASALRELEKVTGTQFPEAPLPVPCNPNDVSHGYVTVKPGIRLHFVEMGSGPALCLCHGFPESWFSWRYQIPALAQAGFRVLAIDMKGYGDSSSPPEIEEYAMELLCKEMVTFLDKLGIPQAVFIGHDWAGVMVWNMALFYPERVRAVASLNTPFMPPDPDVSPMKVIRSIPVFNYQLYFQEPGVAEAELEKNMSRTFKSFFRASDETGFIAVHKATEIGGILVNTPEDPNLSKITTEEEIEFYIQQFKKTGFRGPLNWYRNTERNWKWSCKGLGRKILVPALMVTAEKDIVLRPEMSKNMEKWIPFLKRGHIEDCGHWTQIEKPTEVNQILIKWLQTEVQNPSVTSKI

[11] = target: T2, Bifunctional epoxide hydrolase 2 (Homo sapiens, UniProt P34913); test: Inhibition of human recombinant soluble Epoxide hydrolase
T2 sequence (P34913 whole entry): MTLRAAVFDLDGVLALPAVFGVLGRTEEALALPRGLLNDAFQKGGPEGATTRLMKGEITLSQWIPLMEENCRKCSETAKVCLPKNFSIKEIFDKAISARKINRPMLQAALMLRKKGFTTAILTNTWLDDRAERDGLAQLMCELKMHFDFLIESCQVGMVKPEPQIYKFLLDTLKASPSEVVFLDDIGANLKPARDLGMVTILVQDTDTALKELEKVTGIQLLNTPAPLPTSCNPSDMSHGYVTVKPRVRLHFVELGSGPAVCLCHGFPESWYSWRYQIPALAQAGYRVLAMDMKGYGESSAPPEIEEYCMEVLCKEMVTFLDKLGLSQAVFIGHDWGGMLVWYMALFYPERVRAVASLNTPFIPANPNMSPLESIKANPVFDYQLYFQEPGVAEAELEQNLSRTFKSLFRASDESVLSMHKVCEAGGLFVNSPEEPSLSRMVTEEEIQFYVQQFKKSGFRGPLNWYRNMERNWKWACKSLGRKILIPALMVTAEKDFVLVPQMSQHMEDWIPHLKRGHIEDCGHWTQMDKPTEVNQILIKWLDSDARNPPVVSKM

[12] = Solubility in sodium phosphate buffer at pH 7.4; format: physicochemical
Summary of the method: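 Solubility measured in sodium phosphate buffer, 100 mM, pH 7.4, following a previously described procedure.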

[13] = AUC in dog at 0.3 mg/kg, po; format: ADME, organism-based, Canis lupus familiaris; parameters: dose 0.3 mg/kg, route oral; conditions: plasma; summary of the method: as §1

Structure (SMILES)	IC50 [10] [µM]	IC50 [11] [µM]	solubility [12] [µM]	also measured
O=C(O)CCCCCCCCCCCNC(=O)NC12CC3CC(CC(C3)C1)C2	–	–	–	concentration at 0.25 h [1]: 6.97 nM; concentration at 0.5 h [2]: 20.4 nM; concentration at 1 h [3]: 30.7 nM; concentration at 2 h [4]: 26.3 nM; concentration at 3 h [5]: 13.4 nM; concentration at 4 h [6]: 6.12 nM; concentration at 5 h [7]: 1.61 nM; concentration at 6 h [8]: 1.17 nM; concentration at 8 h [9]: 0.86 nM
NC(N)=NCCC[C@H](NC(=O)CNC(=O)NC1CCCCC1)C(=O)O	> 100	> 100	> 500	–
O=C(O)CC[C@H](NC(=O)CNC(=O)NC1CCCCC1)C(=O)O	> 100	> 100	> 500	–
CC(C)[C@H](NC(=O)CNC(=O)NC1CCCCC1)C(=O)O	> 100	> 100	> 500	–
O=C(CCCCCNC(=O)NC12CC3CC(CC(C3)C1)C2)N[C@@H](Cc1ccccc1)C(=O)N[C@@H](Cc1c[nH]c2ccccc12)C(=O)O	–	–	> 500	Ki [11]: 0.015 µM; concentration at 0.25 h [1]: 0.62 nM; concentration at 0.5 h [2]: 0.82 nM; concentration at 1 h [3]: 0.33 nM; AUC [13]: < 1.67 nM·h

Continued, in another order:

IC50 [10] [µM]	IC50 [11] [µM]	solubility [12] [µM]	Structure (SMILES)	also measured
1	25	> 500	N=C(N)NCCC[C@H](NC(=O)CCCNC(=O)NC1CCCCC1)C(=O)O	–
18	> 100	> 500	O=C(CNC(=O)NC1CCCCC1)N[C@@H](Cc1ccccc1)C(=O)O	–
1.6	21	> 500	O=C(CCCNC(=O)NC1CCCCC1)N[C@@H](Cc1ccccc1)C(=O)O	–
1.7	24	> 500	O=C(O)CC[C@H](NC(=O)CCCNC(=O)NC1CCCCC1)C(=O)O	–
0.05	30	> 500	O=C(CCCNC(=O)NC1CCCCC1)N[C@@H](Cc1cnc[nH]1)C(=O)O	–
36	> 100	> 500	O=C(CNC(=O)NC1CCCCC1)N[C@@H](Cc1cnc[nH]1)C(=O)O	–
